Here are results for one molecule from paper PMC7610535 (Nature chemical biology, 2020).

For assay [1], the target named is T1, AURORA-A (Homo sapiens, UniProt O14965).
T1 sequence (O14965 1-403): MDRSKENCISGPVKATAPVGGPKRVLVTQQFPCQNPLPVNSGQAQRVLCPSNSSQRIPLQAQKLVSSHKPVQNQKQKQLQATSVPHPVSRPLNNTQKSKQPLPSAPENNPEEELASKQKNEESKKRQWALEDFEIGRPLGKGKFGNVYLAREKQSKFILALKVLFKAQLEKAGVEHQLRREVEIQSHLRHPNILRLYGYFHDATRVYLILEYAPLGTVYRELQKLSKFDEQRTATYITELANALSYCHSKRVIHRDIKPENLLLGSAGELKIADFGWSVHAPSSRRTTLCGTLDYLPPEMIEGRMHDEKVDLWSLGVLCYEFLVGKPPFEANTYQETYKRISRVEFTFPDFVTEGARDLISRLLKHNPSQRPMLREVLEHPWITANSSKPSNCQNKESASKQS
Description: AURORA-A-NanoLuc target engagement assay. Type of assay: binding. The following applies: AURORA-A vs AURORA-B, depending on experimental conditions (BRET, Kinobeads). (In general: BRET reads energy transfer from a luciferase to a nearby fluorophore.)

Assay [2] has as its target T1, AURORA-A. Briefly: Immunoblot of AURORA-A in compound-treated MV4-11 cells. It counts as cell-based. On the technique in general: Immunoblotting shows a protein as a band on a membrane.
The next assay has as its system MV4-11 cells. Description: BrdU/PI flow cytometry, cell cycle distribution of MV4-11 cells. The following applies: 1 µM, 12 hours. Type of assay: cell-based, human. An outline of the steps: (§1)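 Cells were pulsed with 10 µM BrdU for 1 h, washed in ice-cold PBS and fixed overnight in 80% ethanol at −20 °C. After a 1% BSA/PBS-T wash, they were stained 30 min at 37 °C with RNase A (24 µg/ml) and propidium iodide (54 µM), then analysed by flow cytometry. For IMR5, the EtOH-treated cells of the doxycycline-inducible line served as the non-overexpressing cells.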
(Flow cytometry measures light scatter and fluorescence of single cells or particles in a stream.)

In a further assay the test system is IMR5 cells. Briefly: BrdU/PI flow cytometry, cell cycle distribution of IMR5 cells. It counts as cell-based, human. Conditions: IMR5 cells without ectopic AURORA-A, 1 µM, 18 hours. An outline of the steps:
as §1

Another assay addresses AK2 (Homo sapiens, UniProt P54819). Briefly: Kinobead selectivity profiling: AK2. Type of assay: binding.

Usually Kd stands for the concentration at which binding is half-saturated. Read a high Kd as a looser complex. In the case of `COc1cc(Nc2ncc3c(n2)-c2ccc(Cl)cc2C(c2c(F)cccc2OC)=NC3)ccc1C(=O)O` [Alisertib, alisertib, reference compound], the “difference of affinities for AURORA-A and AURORA-B” value on AURORA-A [1] was 3- to 50 fold. Besides, on AURORA-A [2], the “reduction of steady-state AURORA-A levels (in words)” value is listed as “did not decrease AURORA-A levels, but instead substantially increased it”. The results for the cell cycle distribution entry in the assay with MV4-11 cells and with IMR5 cells were “almost all cells arrested in G2/M” and “led to G2/M arrest”, respectively. The same molecule returned an equilibrium dissociation constant (Kd) at AK2 of 215 nM.
